ChEMBL document CHEMBL1134405 (J Med Chem, 2001)
Values belong to the molecule of their own block, whether it stands above or below them. The source made the active and inactive calls. The calls are words filed in the database; no cut-off is given here. Peptide text beside a SMILES is read from it.

Experiments:
[1] = biological target: T1, Adenylate cyclase (Rattus norvegicus) (UniProt D4A3N4+P26770+Q04400+P26769+Q03343+P40146+Q8CFM9+P21932); assay: Adenylate cyclase activity of the compound, evaluated for the percentage maximum stimulation; format: protein assay
How it was run: (§1)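 Rat liver plasma membranes (male Sprague–Dawley, 200–250 g; sucrose-gradient purified), 35 μg protein in 0.1 mL with 1 mM [α-32P]ATP, 5 mM MgCl2, GTP, 1 mM EDTA, 1 mM cAMP plus [3H]cAMP tracer, 25 mM Tris pH 7.5, 0.4% BSA, phosphocreatine/creatine kinase regeneration. Labeled cAMP isolated by sequential Dowex and alumina chromatography.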

[2] = biological target: Glucagon receptor (Rattus norvegicus) (UniProt P30082); assay: Relative binding by measuring competition for glucagon receptor between [125]glucagon and the compound.
Sequence of Glucagon receptor (Rattus norvegicus) (P30082 whole entry): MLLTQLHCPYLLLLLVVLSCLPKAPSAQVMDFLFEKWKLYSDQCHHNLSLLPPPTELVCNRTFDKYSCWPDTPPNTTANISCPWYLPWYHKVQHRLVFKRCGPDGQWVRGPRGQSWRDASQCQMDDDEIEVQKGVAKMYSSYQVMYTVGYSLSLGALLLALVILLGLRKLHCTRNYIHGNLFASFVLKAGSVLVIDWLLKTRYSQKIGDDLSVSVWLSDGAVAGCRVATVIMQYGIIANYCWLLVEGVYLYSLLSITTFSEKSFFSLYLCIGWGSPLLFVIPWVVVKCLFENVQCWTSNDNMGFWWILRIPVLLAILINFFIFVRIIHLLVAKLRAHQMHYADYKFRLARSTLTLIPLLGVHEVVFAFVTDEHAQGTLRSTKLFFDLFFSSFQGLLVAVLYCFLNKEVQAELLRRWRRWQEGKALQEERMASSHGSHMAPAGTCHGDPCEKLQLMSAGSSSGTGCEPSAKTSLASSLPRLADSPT
How it was run: (§2)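 Incubation 10 min at 30 °C, then ice cooling and filtration on 0.45 μm cellulose acetate, gamma counting. Nonspecific binding taken with 1024 nM unlabeled peptide and subtracted. Read as % inhibition of specific binding. Triplicates, repeated twice.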

[3] = biological target: T1, Adenylate cyclase (Rattus norvegicus); assay: Maximum stimulation of adenylate cyclase.; format: protein assay
[4] = biological target: Glucagon receptor (Rattus norvegicus) (UniProt P30082); assay: Compound was evaluated for its ability to displace radiolabeled glucagon (inactive up to 100 uM); how it was run: as §2
[5] = biological target: T1, Adenylate cyclase (Rattus norvegicus); assay: Adenylate cyclase activity of the compound, expressed as effective concentration (inactive up to 100 uM); format: protein assay
How it was run: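 Adenylate cyclase in rat liver plasma membranes (35 μg protein), in 0.1 mL of 1 mM [α-32P]ATP, 5 mM MgCl2, […], 1 mM EDTA, 1 mM cAMP with [3H]cAMP tracer, 25 mM Tris pH 7.5, 0.4% BSA, plus a phosphocreatine/creatine phosphokinase regenerating system. [32P]cAMP isolated on Dowex and alumina columns.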

[6] = biological target: T1, Adenylate cyclase (Rattus norvegicus); assay: Relative potency was evaluated by measuring potency for conversion of [alpha-32P]ATP to cyclic 3',5'-AMP relative to glucagon; format: protein assay
[7] = pA2 value, a dose-response plot was obtained by determining the response when the concentration of glucagon was varied while the concentration was kept same.
Glucagon receptor [8] = biological target: T2, Glucagon receptor (Rattus norvegicus, UniProt P30082); assay: Compound was evaluated for its ability to displace radiolabeled glucagon; how it was run: as §2
T2 sequence (P30082 whole entry): as above

[9] = biological target: T1, Adenylate cyclase (Rattus norvegicus); assay: Adenylate cyclase stimulation; Inactive up to 100 uM.; format: protein assay
[10] = A dose-response plot was obtained by determining the response when the concentration of glucagon was varied while the concentration was kept same.
Glucagon receptor [11] = biological target: T2, Glucagon receptor; assay: IC50 value was expressed as inhibition of [125]glucagon specific binding.; how it was run: as §2
Glucagon receptor [12] = biological target: T2, Glucagon receptor; assay: IC50 value was expressed for inhibition of [125]glucagon specific binding.; how it was run: as §2
Adenylate cyclase [13] = assay: Adenylate cyclase activity of the compound, expressed as effective concentration; format: protein assay; how it was run: as §1
Adenylate cyclase [14] = assay: Effective concentration required for 50% conversion of [alpha-32P]ATP to cyclic 3',5'-AMP.; format: protein assay; how it was run: as §1
[15] = biological target: Glucagon receptor (Rattus norvegicus) (UniProt P30082); assay: Relative binding was evaluated by measuring competition for glucagon receptor between [125I]glucagon and the compound.

Molecule: GLUCAGON [listing 1 of 2 here]
Max stimulation [1]: 100%
Relative binding [2]: 100%

Molecule: H-HSQGTFTSDYS-NH2
Max stimulation [3]: 0%
IA [4]: Inactive up to 100 uM
Relative binding [2]: 0%
IA [5]: Inactive up to 100 uM

Molecule: H-TFTSDYSKYLDS-NH2
Max stimulation [3]: 0%
IA [4]: Inactive up to 100 uM
Relative binding [2]: 0%
IA [5]: Inactive up to 100 uM

Molecule: CC(C)C[C@H](NC(=O)[C@H](Cc1ccc(O)cc1)NC(=O)[C@H](CCCCN)NC(=O)[C@H](CO)NC(=O)[C@H](Cc1ccc(O)cc1)NC(=O)[C@H](CC(=O)O)NC(=O)[C@H](CO)NC(=O)[C@@H](NC(=O)[C@H](Cc1ccccc1)NC(=O)[C@@H](NC(=O)CNC(=O)[C@H](CCC(N)=O)NC(=O)[C@H](CO)NC(=O)[C@@H](N)Cc1c[nH]cn1)[C@@H](C)O)[C@@H](C)O)C(=O)N[C@@H](CC(=O)O)C(=O)N[C@@H](CO)C(=O)N[C@@H](CCCN=C(N)N)C(=O)N[C@@H](CCCN=C(N)N)C(=O)N[C@@H](C)C(=O)N[C@@H](CCC(N)=O)C(=O)N[C@@H](CC(=O)O)C(=O)N[C@@H](Cc1ccccc1)C(=O)N[C@H](C(=O)N[C@@H](CCC(N)=O)C(=O)O)C(C)C
Relative potency [6]: 0.0002%
Relative binding [2]: 0.0002%

Molecule: CSCC[C@H](NC(=O)[C@H](CC(C)C)NC(=O)[C@H](Cc1c[nH]c2ccccc12)NC(=O)[C@H](CCC(N)=O)NC(=O)[C@@H](NC(=O)[C@H](Cc1ccccc1)NC(=O)[C@H](CC(=O)O)NC(=O)[C@H](CCC(N)=O)NC(=O)[C@H](C)NC(=O)[C@H](CCCN=C(N)N)NC(=O)[C@H](CCCN=C(N)N)NC(=O)[C@H](CO)NC(=O)[C@H](CC(=O)O)NC(=O)[C@H](CC(C)C)NC(=O)[C@H](Cc1ccc(O)cc1)NC(=O)[C@H](CCCCN)NC(=O)[C@H](CO)NC(=O)[C@H](Cc1ccc(O)cc1)NC(=O)[C@H](CCC(=O)O)NC(=O)[C@H](CO)NC(=O)[C@@H](NC(=O)[C@H](Cc1ccccc1)NC(=O)[C@@H](NC(=O)CNC(=O)[C@H](CCC(N)=O)NC(=O)[C@@H](N)CO)[C@@H](C)O)[C@@H](C)O)C(C)C)C(=O)N[C@@H](CC(N)=O)C(=O)N[C@H](C(N)=O)[C@@H](C)O
pA2 [7]: 7.25
IC50 (Glucagon receptor [8]): 3.75 nM

Molecule: H-YSKYLDSRRAQ-NH2
IA [9]: Inactive up to 100 uM
Max stimulation [3]: 0%
IA [4]: Inactive up to 100 uM
Relative binding [2]: 0%

Molecule: H-SQGTTSEYSKYLDSRRAQDFVQWLMNT-NH2
pA2 [7]: 8.2
IC50 (Glucagon receptor [8]): 48 nM

Molecule: CSCC[C@H](NC(=O)[C@H](CC(C)C)NC(=O)[C@H](Cc1c[nH]c2ccccc12)NC(=O)[C@H](CCC(N)=O)NC(=O)[C@@H](NC(=O)[C@H](Cc1ccccc1)NC(=O)[C@H](CC(=O)O)NC(=O)[C@H](CCC(N)=O)NC(=O)[C@H](C)NC(=O)[C@H](CCCN=C(N)N)NC(=O)[C@H](CCCN=C(N)N)NC(=O)[C@H](CO)NC(=O)[C@H](CC(=O)O)NC(=O)[C@H](CC(C)C)NC(=O)[C@H](Cc1ccc2ccccc2c1)NC(=O)[C@H](CCCCN)NC(=O)[C@H](CO)NC(=O)[C@H](Cc1ccc(O)cc1)NC(=O)CCCc1ccccc1)C(C)C)C(=O)N[C@@H](CC(N)=O)C(=O)N[C@H](C(N)=O)[C@@H](C)O (HELM PEPTIDE1{[O=C(CCCc1ccccc1)[*:2]].Y.S.K.[O=C([C@H](Cc1ccc2ccccc2c1)N[*:1])[*:2]].L.D.S.R.R.A.Q.D.F.V.Q.W.L.M.N.T.[am]}$$$$V2.0)
pA2 [7]: 6.7
IC50 (Glucagon receptor [12]): 781 nM

Molecule: CSCC[C@H](NC(=O)[C@H](CC(C)C)NC(=O)[C@H](Cc1c[nH]c2ccccc12)NC(=O)[C@H](CCC(N)=O)NC(=O)[C@@H](NC(=O)[C@H](Cc1ccccc1)NC(=O)[C@H](CC(=O)O)NC(=O)[C@H](CCC(N)=O)NC(=O)[C@H](C)NC(=O)[C@H](CCCN=C(N)N)NC(=O)[C@H](CCCN=C(N)N)NC(=O)[C@H](CO)NC(=O)[C@H](CC(=O)O)NC(=O)[C@H](CC(C)C)NC(=O)[C@H](Cc1ccc(O)cc1)NC(=O)[C@H](CCCCN)NC(=O)[C@H](CO)NC(=O)[C@H](Cc1ccc(O)cc1)NC(=O)CCCc1ccccc1)C(C)C)C(=O)N[C@@H](CC(N)=O)C(=O)N[C@H](C(N)=O)[C@@H](C)O (HELM PEPTIDE1{[O=C(CCCc1ccccc1)[*:2]].Y.S.K.Y.L.D.S.R.R.A.Q.D.F.V.Q.W.L.M.N.T.[am]}$$$$V2.0)
pA2 [10]: 7.38

Molecule: Ac-YSKYLDSRRAQDFVQWLMNT-NH2
pA2 [10]: 7.44

Molecule: Ac-FTSDYSKYL-NH2
IA [9]: Inactive up to 100 uM
Max stimulation [3]: 0%
IA [4]: Inactive up to 100 uM
Relative binding [2]: 0%

Molecule: CC(C)C[C@H](NC(=O)[C@H](Cc1ccc(O)cc1)NC(=O)[C@H](CCCCN)NC(=O)[C@H](CO)NC(=O)[C@H](Cc1ccc(O)cc1)NC(=O)[C@H](CC(=O)O)NC(=O)[C@H](CO)NC(=O)[C@@H](NC(=O)[C@H](Cc1ccccc1)NC(=O)[C@@H](NC(=O)CNC(=O)[C@H](CCC(N)=O)NC(=O)[C@H](CO)NC(=O)[C@@H](N)Cc1c[nH]cn1)[C@@H](C)O)[C@@H](C)O)C(=O)N[C@@H](CC(N)=O)C(=O)N[C@@H](CO)C(=O)N[C@@H](CCCN=C(N)N)C(=O)O
Relative potency [6]: 0.0001%
Relative binding [2]: 0.0001%

Molecule: GLUCAGON [listing 2 of 2 here]
EC50 (Adenylate cyclase [13]): 5.9 nM
EC50 (Adenylate cyclase [14]): 8 nM

More lines, main results first:

IA [9]: Inactive up to 100 uM
Max stimulation [3]: 0%
Relative binding [2]: 0.19%
Molecule: CSCC[C@H](NC(=O)[C@H](CC(C)C)NC(=O)[C@H](Cc1c[nH]c2ccccc12)NC(=O)[C@H](CCC(N)=O)NC(=O)[C@@H](NC(=O)[C@H](Cc1ccccc1)NC(=O)[C@H](CC(=O)O)NC(=O)[C@H](CCC(N)=O)NC(=O)[C@H](C)NC(=O)[C@H](CCCN=C(N)N)NC(=O)[C@H](CCCN=C(N)N)NC(=O)[C@H](CO)NC(=O)[C@H](CC(=O)O)NC(=O)[C@H](CC(C)C)NC(=O)[C@H](Cc1ccc2ccccc2c1)NC(=O)[C@H](CCCCN)NC(=O)[C@H](CO)NC(=O)[C@H](Cc1ccc2ccccc2c1)NC(C)=O)C(C)C)C(=O)N[C@@H](CC(N)=O)C(=O)N[C@H](C(N)=O)[C@@H](C)O (HELM PEPTIDE1{[ac].[O=C([C@H](Cc1ccc2ccccc2c1)N[*:1])[*:2]].S.K.[O=C([C@H](Cc1ccc2ccccc2c1)N[*:1])[*:2]].L.D.S.R.R.A.Q.D.F.V.Q.W.L.M.N.T.[am]}$$$$V2.0)
pA2 [10]: 6.87

IA [9]: Inactive up to 100 uM
Max stimulation [3]: 0%
IA [4]: Inactive up to 100 uM
Relative binding [2]: 0%
Molecule: H-DSRRAQDFVQWL-NH2

Relative potency [6]: < 0.0001%
Relative binding [2]: < 0.0001%
Molecule: CC(C)C[C@H](NC(=O)[C@H](Cc1ccc(O)cc1)NC(=O)[C@H](CCCCN)NC(=O)[C@H](CO)NC(=O)[C@H](Cc1ccc(O)cc1)NC(=O)[C@H](CC(=O)O)NC(=O)[C@H](CO)NC(=O)[C@@H](NC(=O)[C@H](Cc1ccccc1)NC(=O)[C@@H](NC(=O)CNC(=O)[C@H](CCC(N)=O)NC(=O)[C@H](CO)NC(=O)[C@@H](N)Cc1c[nH]cn1)[C@@H](C)O)[C@@H](C)O)C(=O)N[C@@H](CC(=O)O)C(=O)O

IC50 (Glucagon receptor [11]): 249 nM
Molecule: CSCC[C@H](NC(=O)[C@H](CC(C)C)NC(=O)[C@H](Cc1c[nH]c2ccccc12)NC(=O)[C@H](CCC(N)=O)NC(=O)[C@@H](NC(=O)[C@H](Cc1ccccc1)NC(=O)[C@H](CC(=O)O)NC(=O)[C@H](CCC(N)=O)NC(=O)[C@H](C)NC(=O)[C@H](CCCN=C(N)N)NC(=O)[C@H](CCCN=C(N)N)NC(=O)[C@H](CO)NC(=O)[C@H](CC(=O)O)NC(=O)[C@H](CC(C)C)NC(=O)[C@H](Cc1ccc(O)cc1)NC(=O)[C@H](CCCCN)NC(=O)[C@H](CO)NC(=O)[C@H](Cc1ccc(O)cc1)NC(=O)Cc1ccccc1)C(C)C)C(=O)N[C@@H](CC(N)=O)C(=O)N[C@H](C(N)=O)[C@@H](C)O (HELM PEPTIDE1{[O=C(Cc1ccccc1)[*:2]].Y.S.K.Y.L.D.S.R.R.A.Q.D.F.V.Q.W.L.M.N.T.[am]}$$$$V2.0)
pA2 [10]: 7.37

IC50 (Glucagon receptor [11]): 31 nM
Molecule: Ac-FTSDYSKYLDSRRAQDFVQWLMNT-NH2
pA2 [10]: 6.57

Relative potency [6]: < 0.0001%
Relative binding [15]: < 0.0001%
Molecule: H-HSQGTF-OH
